pIC50: −log10 of the molar value.
Biological target: L-lactate dehydrogenase A chain (Homo sapiens, UniProt P00338)
Test: Inhibition of human liver LDH5 using pyruvate as substrate and NADH as cofactor measured after 15 mins by fluorescence assay
Summary of the method: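 Purified human LDH isoform 5, forward reaction (pyruvate to lactate) in 100 mM phosphate buffer pH 7.4 with 200 μM pyruvate and 40 μM NADH. Seven concentrations from 500 to 0.7 μM, each in duplicate, DMSO not above 4%. NADH consumption read by fluorescence (ex 340, em 460 nm) after 15 min. Compound background fluorescence or quenching subtracted. IC50 from concentration–response curves.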

Question: O=C(OC[C@H]1O[C@@](CO)(O[C@H]2O[C@H](CO)[C@@H](O)[C@H](O[C@@H]3O[C@H](CO)[C@@H](O)[C@H](O)[C@H]3O)[C@H]2O)[C@@H](O)[C@@H]1O)c1ccccc1 was tested. Which pIC50 did it give?
Answer: The pIC50 was < 3.30.

Question: With C[C@@H]1O[C@@H](OC[C@H]2O[C@@H](Oc3c(-c4ccc(O)c(O)c4)oc4cc(O)cc(O)c4c3=O)[C@H](O[C@@H]3OC[C@](O)(CO)[C@H]3O)[C@@H](O)[C@@H]2O)[C@H](O)[C@H](O)[C@H]1O as the compound, how does the pIC50 read?
Answer: Its pIC50 is < 3.30.

Question: C[C@@H]1O[C@@H](OC[C@H]2O[C@@H](Oc3c(-c4ccc(O)c(O)c4)oc4cc(O)cc(O)c4c3=O)[C@H](O[C@@H]3OC[C@](O)(COC(=O)/C=C/c4ccc(O)cc4)[C@H]3O)[C@@H](O)[C@@H]2O)[C@H](O)[C@H](O)[C@H]1O was tested. Which pIC50 did it give?
Answer: Its pIC50 is < 3.30.

Question: How did the pIC50 turn out when COc1cc(/C=C/C(=O)OC[C@@]2(O)CO[C@@H](O[C@H]3[C@H](Oc4c(-c5ccc(O)c(O)c5)oc5cc(O)cc(O)c5c4=O)O[C@H](CO[C@@H]4O[C@@H](C)[C@H](O)[C@@H](O)[C@H]4O)[C@@H](O)[C@@H]3O)[C@@H]2O)cc(OC)c1O was run?
Answer: The pIC50 was < 3.30.

Question: How did the pIC50 turn out when COc1cc(/C=C/C(=O)OC[C@H]2O[C@H](O[C@]3(CO)O[C@H](CO)[C@@H](O)[C@@H]3OC(=O)/C=C/c3cc(OC)c(O)c(OC)c3)[C@H](O)[C@@H](O)[C@@H]2O)cc(OC)c1O was run?
Answer: The pIC50 was 4.04.

Question: With C[C@@H]1O[C@@H](OC[C@H]2O[C@@H](Oc3c(-c4ccc(O)c(O)c4)oc4cc(O)cc(O)c4c3=O)[C@H](O)[C@@H](O)[C@@H]2O)[C@H](O)[C@H](O)[C@H]1O [RUTIN] as the compound, how does the pIC50 read?
Answer: Its pIC50 is < 3.30.

Question: With CC(=O)OC[C@H]1O[C@H](O[C@]2(CO)O[C@H](COC(=O)c3ccccc3)[C@@H](O)[C@@H]2O)[C@H](O)[C@@H](O[C@@H]2O[C@H](CO)[C@@H](O)[C@H](O)[C@H]2O)[C@@H]1O as the compound, how does the pIC50 read?
Answer: Its pIC50 is < 3.30.

Question: C[C@@H]1O[C@@H](OC[C@H]2O[C@@H](Oc3c(-c4ccc(O)c(O)c4)oc4cc(O)cc(O)c4c3=O)[C@H](O[C@@H]3OC[C@](O)(COC(=O)c4ccccc4)[C@H]3O)[C@@H](O)[C@@H]2O)[C@H](O)[C@H](O)[C@H]1O was tested. Which pIC50 did it give?
Answer: The pIC50 was < 3.30.

Question: COc1cc(/C=C/C(=O)OC[C@@]2(O)CO[C@@H](O[C@H]3[C@H](Oc4c(-c5ccc(O)c(O)c5)oc5cc(O)cc(O)c5c4=O)O[C@H](CO[C@@H]4O[C@@H](C)[C@H](O)[C@@H](O)[C@H]4O)[C@@H](O)[C@@H]3O)[C@@H]2O)ccc1O was tested. Which pIC50 did it give?
Answer: The pIC50 was < 3.30.

Question: CC(=O)O[C@@H]1[C@H](O[C@@H]2OC[C@](O)(CO)[C@H]2O)[C@@H](O[C@@H]2O[C@@H](C)[C@H](O)[C@@H](O)[C@H]2O)[C@H](OC(=O)[C@]23CCC(C)(C)C[C@H]2C2=CC[C@@H]4[C@@]5(C)C[C@H](O)[C@H](O[C@@H]6O[C@H](CO)[C@@H](O)[C@H](O)[C@H]6O)[C@@](C)(C(=O)O)[C@@H]5CC[C@@]4(C)[C@]2(C)CC3)O[C@H]1C was tested. Which pIC50 did it give?
Answer: Its pIC50 is < 3.30.

Question: How did the pIC50 turn out when COc1cc(/C=C/C(=O)OC[C@H]2O[C@H](O[C@]3(CO)O[C@H](CO)[C@@H](O)[C@@H]3OC(=O)/C=C/c3cc(OC)c(O)c(OC)c3)[C@H](O)[C@@H](O[C@@H]3O[C@H](CO)[C@@H](O)[C@H](O)[C@H]3O)[C@@H]2O)cc(OC)c1O was run?
Answer: Its pIC50 is 3.72.
